In brackets after ≈: the same amount, converted by molar mass. Numbered stars: 1 amine (or outer) side, 2 acyl side, 3 side chain; on linkers, the order of the positions; unused ones are H or OH. Peptide text beside a SMILES is read from it. * marks the point of attachment. Piperazinyl(4-(2,3-Cl2Ph)) = Clc1cccc(N2CCN(*)CC2)c1Cl; Thiocarbamoyl(4-MeOPh) = COc1ccc(NC(=S)*)cc1; X1 = Fc1ccc2c(C3CCN(*)CC3)noc2c1; NH(2-F-phenyl) = Fc1ccccc1N*; CO = O=C([*:1])[*:2]; OcHex = C1CCC(O*)CC1
Tests used:
Assay type in all cases: functional
Aspergillus niger [1] = assay: Ratio of bavistin MIC to compound MIC for Aspergillus niger after 72 hrs by microdilution method
Klebsiella pneumoniae = assay: Antibacterial activity against Klebsiella pneumoniae at 30 ug/ml after 24 hrs by agar well diffusion method; conditions: read-out: DIZ
Outline: (§1)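 Agar well diffusion. Inocula were grown in nutrient broth at 37 °C for 24 h, then subcultured in nutrient broth at room temperature. Compounds were made as a 1 mg/mL DMSO stock and diluted to 30 µg/mL final. Nutrient agar plates were spread-inoculated and 6 mm wells each got 0.1 mL. Controls were amoxicillin (reference) and DMSO (negative). Incubation was 24 h at 37 °C. Inhibition zone was measured in mm as the mean of three determinations.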

Fusarium oxysporum [2] = assay: Antifungal activity against Fusarium oxysporum after 72 hrs by microdilution method
Fusarium oxysporum [3] = assay: Antifungal activity against Fusarium oxysporum at 30 ug/ml after 72 hrs by agar well diffusion method; conditions: read-out: DIZ
Outline: (§2)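 Fungal well diffusion. Inocula were subcultured in nutrient broth for one day, then spread on solidified medium. Compounds were made as a 1 mg/mL DMSO stock and diluted to 30 µg/mL final. Each 6 mm well got 0.1 mL. Controls were bavistin (reference) and DMSO (negative). Plates stood for 3 days at room temperature. Inhibition zone was measured in mm as the mean of three determinations.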

Aspergillus niger [4] = assay: Antifungal activity against Aspergillus niger at 30 ug/ml after 72 hrs by agar well diffusion method; conditions: read-out: DIZ; outline: as §2
Aspergillus flavus [5] = assay: Ratio of bavistin MIC to compound MIC for Aspergillus flavus after 72 hrs by microdilution method
Aspergillus flavus [6] = assay: Antifungal activity against Aspergillus flavus after 72 hrs by microdilution method
Xanthomonas oryzae = assay: Antibacterial activity against Xanthomonas oryzae at 30 ug/ml after 24 hrs by agar well diffusion method; conditions: read-out: DIZ
Aspergillus flavus [7] = assay: Antifungal activity against Aspergillus flavus at 30 ug/ml after 72 hrs by agar well diffusion method; conditions: read-out: DIZ; outline: as §2
Staphylococcus aureus = assay: Antibacterial activity against coagulase-positive Staphylococcus aureus at 30 ug/ml after 24 hrs by agar well diffusion method; conditions: read-out: DIZ; outline: as §1
Fusarium oxysporum [8] = assay: Ratio of bavistin MIC to compound MIC for Fusarium oxysporum after 72 hrs by microdilution method
Escherichia coli = assay: Antibacterial activity against Escherichia coli at 30 ug/ml after 24 hrs by agar well diffusion method; conditions: read-out: DIZ; outline: as §1
Aspergillus niger [9] = assay: Antifungal activity against Aspergillus niger after 72 hrs by microdilution method

Compound | Ratio (Aspergillus niger [1]) | zone of inhibition at 30 µg/mL (Klebsiella pneumoniae) [mm] | MIC (Fusarium oxysporum [2]) [mg/L] | zone of inhibition at 30 µg/mL (Fusarium oxysporum [3]) [mm] | zone of inhibition at 30 µg/mL (Aspergillus niger [4]) [mm] | Ratio (Aspergillus flavus [5]) | MIC (Aspergillus flavus [6]) [mg/L] | zone of inhibition at 30 µg/mL (Xanthomonas oryzae) [mm] | zone of inhibition at 30 µg/mL (Aspergillus flavus [7]) [mm] | zone of inhibition at 30 µg/mL (Staphylococcus aureus) [mm] | Ratio (Fusarium oxysporum [8]) | zone of inhibition at 30 µg/mL (Escherichia coli) [mm] | MIC (Aspergillus niger [9]) [mg/L]
CC(C)[C@H](NC(=O)CNC(=O)[C@@H]1CCCN1C(=O)[C@H](Cc1ccccc1)NC(=O)CNC(=O)[C@H](CCC(=O)OC1CCCCC1)NC(=O)CNC(=O)Nc1ccccc1F)C(=O)NCC(=O)N[C@H](C(=O)N1CCC[C@H]1C(=O)NCC(=O)N[C@H](C(=O)NCC(=O)N[C@@H](Cc1ccccc1)C(=O)N1CCC[C@H]1C(=O)NCC(=O)N[C@@H](Cc1ccccc1)C(=O)NCC(=O)N[C@@H](Cc1ccccc1)C(=O)N1CCC[C@H]1C(=O)NCC(=O)N[C@H](C(=O)NCC(=O)N[C@H](C(=O)N1CCC[C@H]1C(=O)NCC(=O)N[C@H](C(=O)NCC(=O)N[C@@H](Cc1ccccc1)C(=O)N1CCC[C@H]1C(=O)N1CCN(c2cccc(Cl)c2Cl)CC1)C(C)C)C(C)C)C(C)C)C(C)C)C(C)C ({NH(2-F-phenyl)-CO}-GE(OcHex)GFPGVGVPGVGFPGFGFPGVGVPGVGFP-{Piperazinyl(4-(2,3-Cl2Ph))}) | 10 | 21 | 2 (≈ 0.629 µM) | 43 | 48 | 10 | 1.75 (≈ 0.551 µM) | 19 | 42 | 20 | 10 | 22 | 2 (≈ 0.629 µM)
CC(C)[C@H](NC(=O)CNC(=O)[C@@H]1CCCN1C(=O)[C@H](Cc1ccccc1)NC(=O)CNC(=O)[C@H](CCC(=O)OC1CCCCC1)NC(=O)CNC(=O)Nc1ccccc1F)C(=O)NCC(=O)N[C@H](C(=O)N1CCC[C@H]1C(=O)NCC(=O)N[C@H](C(=O)NCC(=O)N[C@H](C(=O)N1CCC[C@H]1C(=O)NCC(=O)N[C@H](C(=O)NCC(=O)N[C@H](C(=O)N1CCC[C@H]1C(=O)NCC(=O)N[C@@H](Cc1ccccc1)C(=O)NCC(=O)N[C@@H](Cc1ccccc1)C(=O)N1CCC[C@H]1C(=O)NCC(=O)N[C@@H](Cc1ccccc1)C(=O)NCC(=O)N[C@@H](Cc1ccccc1)C(=O)N1CCC[C@H]1C(=O)N1CCC(c2noc3cc(F)ccc23)CC1)C(C)C)C(C)C)C(C)C)C(C)C)C(C)C ({NH(2-F-phenyl)-CO}-GE(OcHex)GFPGVGVPGVGVPGVGVPGFGFPGFGFP-X1) | 10 | 22 | 1.5 (≈ 0.474 µM) | 44 | 46 | 10 | 1.25 (≈ 0.395 µM) | 21 | 43 | 22 | 10 | 24 | 1.25 (≈ 0.395 µM)
COc1ccc(NC(=S)NCC(=O)N[C@@H](CCC(=O)OC2CCCCC2)C(=O)NCC(=O)N[C@@H](Cc2ccccc2)C(=O)N2CCC[C@H]2C(=O)NCC(=O)N[C@H](C(=O)NCC(=O)N[C@H](C(=O)N2CCC[C@H]2C(=O)NCC(=O)N[C@H](C(=O)NCC(=O)N[C@@H](Cc2ccccc2)C(=O)N2CCC[C@H]2C(=O)NCC(=O)N[C@@H](Cc2ccccc2)C(=O)NCC(=O)N[C@@H](Cc2ccccc2)C(=O)N2CCC[C@H]2C(=O)NCC(=O)N[C@H](C(=O)NCC(=O)N[C@H](C(=O)N2CCC[C@H]2C(=O)NCC(=O)N[C@H](C(=O)NCC(=O)N[C@@H](Cc2ccccc2)C(=O)N2CCC[C@H]2C(=O)N2CCN(c3cccc(Cl)c3Cl)CC2)C(C)C)C(C)C)C(C)C)C(C)C)C(C)C)C(C)C)cc1 ({Thiocarbamoyl(4-MeOPh)}-GE(OcHex)GFPGVGVPGVGFPGFGFPGVGVPGVGFP-{Piperazinyl(4-(2,3-Cl2Ph))}) | 10 | 15 | 3.25 (≈ 1.01 µM) | 38 | 42 | 10 | 2.75 (≈ 0.858 µM) | 13 | 37 | 14 | 10 | 15 | 2.75 (≈ 0.858 µM)
